Our source for the yeast fitness values is the RNAGym collection of RNA variant scans (doi:10.1126/science.aae0568).

This sample holds only a part of the variants without activity.

Sequences and labels used below:
B1: tRNA (parent)
chain: GUUCCGUUGGCGUAAUGGUAACGCGUCUCCCUCCUAAGGAGAAGACUGCGGGUUCGAGUCCCGUACGGAACG

In this data set the parent is B1. The data set is described as follows: yeast fitness relative to wild type (ratio to wild type); higher = fitter; tRNA-Arg(CCU), competitive growth, 37 C, YPD. The procedure, abridged:
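A pool of Saccharomyces cerevisiae strains, each with a tRNA-Arg(CCU) gene variant at the native genomic locus, was competed in YPD at 37°C for 24 hours across six parallel replicates. The variants had been chemically synthesised at a 3% per-site mutation rate over 69 sites, and gene amplicons before and after competition were read by 100-nucleotide paired-end sequencing. Darwinian fitness relative to wild type rested on changes in genotype frequencies. Genotypes required ≥ 100 starting reads, and estimates < 0.5 were set to 0.5.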
As for G38A U59G, the yeast fitness was 0.705.

A37U A65G: the yeast fitness was determined as 0.651.

Regarding A36U A45U C46A C66U A69U, the yeast fitness is not above 0.5.

For G38A G56A A70U, the yeast fitness is 0.7.

Turning to A37G U47A C60A, the yeast fitness is not above 0.5.

Consider G38A A65U G68U, for which the yeast fitness came to 0.665.

On to A36G U59C C61A C62U, for which the yeast fitness is not above 0.5.

Consider A37G U54C A65U, for which the yeast fitness was not above 0.5.

On to A37G A40G, for which the yeast fitness came to 0.912.

In the case of A37G A40C, the yeast fitness was determined as 0.685.

A37G A57G U64C: the yeast fitness was not above 0.5.

Turning to A37C C46U A65C, the yeast fitness was 0.638.

Turning to A36U A69U, the yeast fitness was determined as 0.623.

For the variant A37C C46G C49G, the yeast fitness is 0.568.

Regarding A36G U64C C66U, the yeast fitness is 0.768.

On to A37G G39A C46G U53C C62U A69C, for which the yeast fitness is not above 0.5.

With A37C A70U, the yeast fitness came out at 0.752.

Regarding A37C A70C, the yeast fitness came to 0.968.

In the case of A37C G68C, the yeast fitness turned out to be 0.764.

In the case of A37C C49G A57C, the yeast fitness was not above 0.5.

For the variant A36G G58A C60U, the yeast fitness was not above 0.5.

On to A37U U47A G52U, for which the yeast fitness is not above 0.5.

Regarding A36G C55A, the yeast fitness is 0.729.

In the case of A36U G52C, the yeast fitness came to 0.53.

For G38A C49U G51C, the yeast fitness was not above 0.5.

In the case of A37G G48C C49U C60A A65U, the yeast fitness is not above 0.5.

A36G G48A G51C: the yeast fitness was not above 0.5.

Regarding A37G A43G, the yeast fitness stood at 0.734.

For the variant A37G G56C A69C, the yeast fitness is not above 0.5.

Consider A36U A40U C60A, for which the yeast fitness stood at 0.713.

A36G U64C: the yeast fitness came out at 0.78.

Consider A37U G41C C46G, for which the yeast fitness was not above 0.5.

With A36U A45U U53A C62A, the yeast fitness is not above 0.5.

A37C C60U G67A: the yeast fitness worked out at 0.522.

For A37C A65G, the yeast fitness stood at 0.94.

For the variant A36U G58C C60U, the yeast fitness was not above 0.5.

On to A36U U47G A70G, for which the yeast fitness is not above 0.5.

As to A36U G68C, the yeast fitness stood at 0.698.

In the case of A36U G68A, the yeast fitness came out at 0.642.

Take A37C A43C C66A: the yeast fitness is not above 0.5.

On to A36U A43C G44C G48C, for which the yeast fitness is not above 0.5.

Take A36U C46G A69U: the yeast fitness came out at 0.538.

For the variant A36U A40G U53A, the yeast fitness is 0.627.

On to A36U C61U G63A C66U, for which the yeast fitness was not above 0.5.

Take A37C C55A A65C: the yeast fitness came out at 0.603.

For the variant G38A C60U, the yeast fitness stood at 0.831.

On to A36U C49U G58C C66U, for which the yeast fitness was not above 0.5.

Consider A37C C55G A69C, for which the yeast fitness is not above 0.5.

Take A37C G44C: the yeast fitness amounted to 0.758.

As for A36U A70U, the yeast fitness was determined as 0.747.

As for A36G U54A, the yeast fitness is 0.691.

On to A37G G52C A70U, for which the yeast fitness was determined as 0.552.

For the variant A36G U54A C60G, the yeast fitness is not above 0.5.

Turning to A37G A42U C62A A65C, the yeast fitness is not above 0.5.

For A37C A43C U59A A69G, the yeast fitness is not above 0.5.

On to A36G C55U G68C, for which the yeast fitness is 0.594.

A36U A37U: the yeast fitness was 0.587.

As for A36U A57C C62U, the yeast fitness was 0.627.

On to A37U G41C, for which the yeast fitness amounted to 0.68.

As to A36G A45C G52C A69C, the yeast fitness was 0.54.

Turning to G38A G68C, the yeast fitness came to 0.823.

Consider G38A G68A, for which the yeast fitness turned out to be 0.718.

As to A37C G50C, the yeast fitness is 0.551.

For the variant A36U C62U A65U, the yeast fitness stood at 0.519.

Consider A37G U47C, for which the yeast fitness amounted to 0.744.

Consider A36U G39A, for which the yeast fitness stood at 0.657.

Take A36U G39C: the yeast fitness was determined as 0.669.

In the case of A37C G67U, the yeast fitness was 0.828.

On to A37U A57G, for which the yeast fitness was 0.648.

A37U A57C: the yeast fitness stood at 0.578.

Take A37C C55A C60G G63C: the yeast fitness is not above 0.5.

In the case of A37C C46G C60A C66U, the yeast fitness was not above 0.5.

In the case of A37G G51C A70U, the yeast fitness is not above 0.5.

Turning to A36U G63A, the yeast fitness came out at 0.672.

A36G C61U U64C C66U: the yeast fitness is not above 0.5.

Take A36U G44A: the yeast fitness was 0.578.

A37G C46G G56A: the yeast fitness was determined as 0.624.

For the variant G38A C61A, the yeast fitness came out at 0.646.

A37G A43U A65C: the yeast fitness is 0.627.

As to A36G C61G, the yeast fitness amounted to 0.659.

For A37U A45U A65G, the yeast fitness is not above 0.5.

For A36G C49U U64C G68C, the yeast fitness was not above 0.5.

Take A37C U47A G58A: the yeast fitness is not above 0.5.

Turning to G38A C46A, the yeast fitness worked out at 0.993.

As for G38A C46U, the yeast fitness stood at 0.798.

With A37G A42U G48C C49U A65G, the yeast fitness is not above 0.5.

Regarding A37C A57C, the yeast fitness was determined as 0.543.

Regarding A37C A57G, the yeast fitness stood at 0.665.

Regarding G38A C62U A69C, the yeast fitness is 0.717.

As for A37C G48C, the yeast fitness is 0.751.

Regarding A37C G48A, the yeast fitness was 0.779.

As for A37U U59G C60U, the yeast fitness is not above 0.5.

As to G38A A43U U54A, the yeast fitness was not above 0.5.

Regarding A36G A42C C49A, the yeast fitness was 0.548.

For the variant A36U C55A, the yeast fitness was not above 0.5.

On to A37U G68C, for which the yeast fitness came to 0.837.

On to A36G A40G, for which the yeast fitness came to 1.01.

On to A37C C66A, for which the yeast fitness is 0.659.

For the variant A37G G44A A69U, the yeast fitness was found to be 0.525.

As for A37C A43C A65C, the yeast fitness is 0.612.

Take A37C C46G C62U: the yeast fitness was 0.872.

With A37G G44A, the yeast fitness is 0.73.

Turning to A37G G44C, the yeast fitness amounted to 0.809.

On to G38A A43G A70C, for which the yeast fitness is 0.584.

A36G C49U A69C: the yeast fitness was 0.836.

As for G38A A40C U53C, the yeast fitness was 0.538.

A36U A45C C49G: the yeast fitness stood at 0.704.

Consider A37G A40G C49U, for which the yeast fitness was found to be 0.501.

Regarding A37G C61U, the yeast fitness came to 0.785.

A37U C49U: the yeast fitness was 0.68.

With A37U G48A C61U, the yeast fitness was determined as 0.531.

Regarding A36U U53G, the yeast fitness worked out at 0.544.

For the variant A36U U53A, the yeast fitness worked out at 0.728.

Turning to A36G A45C A57C U64A G68A, the yeast fitness was not above 0.5.

In the case of A37C A42G G44A G67A, the yeast fitness is not above 0.5.

Consider A36U C61G A65C, for which the yeast fitness was not above 0.5.

Consider A37G A70U, for which the yeast fitness worked out at 0.741.

In the case of G38A A40U G50C C60G G67A A70C, the yeast fitness is not above 0.5.

Turning to A37U G44A C66U, the yeast fitness was 0.535.

For the variant A37C A40G G52C U59C A65U, the yeast fitness was not above 0.5.

A36U A40C: the yeast fitness came out at 0.54.

With A36U A40U, the yeast fitness is 0.591.

For A37U A57U A65C G68A, the yeast fitness came to 0.561.

In the case of A37G A65G, the yeast fitness came to 0.695.

On to A37G A65U, for which the yeast fitness was 0.598.

As for A37C C46G C62U A69U, the yeast fitness was 0.673.

In the case of A37C A43U G52A C62A C66A, the yeast fitness was not above 0.5.

For the variant A37G G39A A45C, the yeast fitness worked out at 0.635.

As to A37U A40U, the yeast fitness was determined as 0.72.

As for A37U A40C, the yeast fitness is 0.776.

As for A37G G48A, the yeast fitness stood at 0.768.

For A36U A65G, the yeast fitness turned out to be 0.673.

Regarding A37C G63C A69C, the yeast fitness is not above 0.5.

For A37G C49U, the yeast fitness worked out at 0.819.

On to A37C C55G, for which the yeast fitness was found to be 0.607.

With A37G C49A G56A, the yeast fitness was found to be 0.607.

For A37G U54A, the yeast fitness was not above 0.5.

With A37G U54C, the yeast fitness amounted to 0.674.

As to A36G G56A A70G, the yeast fitness was determined as 0.595.

As to A37G C55U G63A, the yeast fitness is not above 0.5.

As for A37C A43U A69U, the yeast fitness turned out to be 0.738.

Take A37U A45U G68U: the yeast fitness was not above 0.5.

For the variant A37C A42C C46A A70C, the yeast fitness was not above 0.5.

For the variant A37U G44A A57C C61G, the yeast fitness worked out at 0.625.

In the case of A37C U47C G51A G67A, the yeast fitness is not above 0.5.

With A37U A42C A69C, the yeast fitness was not above 0.5.

Regarding A37C A45U C61U, the yeast fitness was determined as 0.545.

On to A37C U64A, for which the yeast fitness stood at 0.729.

Take A37C A40C U53C: the yeast fitness amounted to 0.526.

Regarding A37C A42C C66A, the yeast fitness amounted to 0.547.

Consider A37U C61A G67C, for which the yeast fitness was 0.507.

A37U A42C: the yeast fitness was determined as 0.698.

As to A37U A42G, the yeast fitness was 0.588.

In the case of A36U U59C, the yeast fitness is 0.663.

Turning to A37C U59C, the yeast fitness was 0.699.

As for A37G C55G U64C, the yeast fitness is 0.633.

With A36U G38A, the yeast fitness amounted to 0.617.

For A37C C49G A70C, the yeast fitness was not above 0.5.

Turning to A37U C49U U64C, the yeast fitness worked out at 0.545.

As for A37U G48C A70U, the yeast fitness was found to be 0.547.

A36U A37U C55U: the yeast fitness is 0.634.

In the case of A36U A42C C55G C61G, the yeast fitness is not above 0.5.

A36G G48A C49U: the yeast fitness came out at 0.606.

Take A36U G56C: the yeast fitness amounted to 0.563.

Take A36U G56A: the yeast fitness is 0.574.

Consider G38A A43U G56A G63A, for which the yeast fitness is not above 0.5.

Consider A36G C66U A69U, for which the yeast fitness amounted to 0.76.
